Source: article PMC5431288 (European journal of medicinal chemistry, 2016)

How the values were obtained:
bovine brain tubulin = bovine brain tubulin (Bos taurus, UniProt P81947+Q6B856); conditions: read-out: tubulin assembly IC50; cited from earlier work
tubulin = conditions: cited from earlier work
A549 cell line = conditions: cited from earlier work
[1] = tested on: panel of 11 human tumor cell lines; assay: MTT antiproliferative assay, whole panel; format: cell-based; conditions: read-out: GI50 values across the panel
Summary of the method: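 Leukemia lines grown in RPMI-1640 and adherent carcinoma lines in DMEM, each with 10% FBS plus penicillin/streptomycin. Seeded at 8 × 10³ cells/well and settled 18 h at 37 °C, 5% CO₂. Medium was then replaced with fresh medium holding graded compound concentrations from 10 mM DMSO stocks, in triplicate, for 72 h. Viability by MTT; GI50 is the concentration inhibiting proliferation by 50%.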

Jurkat cells [2] = assay: Flow cytometric cell cycle analysis, Jurkat; format: cell-based, human; conditions: 24 h, different concentrations
Summary of the method: (§1)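 5 × 10⁵ HeLa (DMEM) or Jurkat (RPMI-1640) cells, both with 10% FBS, were treated with a range of test compound concentrations for 24 h. Cells were then collected and fixed in ice-cold 70% ethanol, lysed in buffer with RNase A and 0.1% Triton X-100, and PI-stained. DNA content was read by flow cytometry and histograms analysed for phase percentages. Mean of two independent experiments.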

HeLa cells [3] = assay: Flow cytometric cell cycle analysis, HeLa; format: cell-based, human; conditions: 24 h, different concentrations
Summary of the method: as §1

HeLa cells [4] = assay: Annexin-V/PI apoptosis assay, HeLa; format: cell-based, human; conditions: 24 or 48 h
Summary of the method: (§2)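 Human lines: HeLa grown in DMEM and Jurkat in RPMI-1640, each with 10% FBS, penicillin G and streptomycin. Cells exposed to test compound at several concentrations for 24 or 48 h, harvested and double-stained with annexin-V-FITC and PI. Surface phosphatidylserine read by flow cytometry, giving live, early apoptotic, late apoptotic and necrotic fractions. Mean ± SEM of three independent experiments.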

HeLa cells [5] = assay: ROS production; format: cell-based, human; conditions: 24 or 48 h
Summary of the method: (§3)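 HeLa or Jurkat cells were treated with test compound for 24 or 48 h, then loaded with H₂-DCFDA, which ROS oxidise to fluorescent DCF. Fluorescence was measured by flow cytometry. Mean ± SEM of three independent experiments.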

Jurkat cells [6] = assay: ROS production; format: cell-based, human; conditions: 24 or 48 h
Summary of the method: as §3

Jurkat cells [7] = assay: Annexin-V/PI apoptosis assay, Jurkat; format: cell-based, human; conditions: 24 or 48 h
Summary of the method: as §2

[8] = Metabolic stability in human liver microsomes; format: in vitro ADME; conditions: 10 μM
Summary of the method: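 Pooled mixed-gender human liver microsomes (1.0 mg/mL) in 0.1 M KH₂PO₄, pH 7.4, with 10 μM final compound, with or without 1 mM NADPH; buffer-only controls. Microsomes added after 3-min equilibration at 37 °C. Stopped at 0, 15, 30 or 60 min with ice-cold acetonitrile, then centrifuged. Supernatants analysed by C18 HPLC with fluorescence detection (ex 344/em 493 nm). Percent remaining from peak area versus 0 min; mean ± SD, n = 3–4.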

HeLa cells [9] = assay: Mitochondrial membrane potential; format: cell-based, human; conditions: 24 or 48 h
Jurkat cells [10] = assay: Mitochondrial membrane potential; format: cell-based, human; conditions: 24 or 48 h

Sequence of bovine brain tubulin (Q6B856 whole entry): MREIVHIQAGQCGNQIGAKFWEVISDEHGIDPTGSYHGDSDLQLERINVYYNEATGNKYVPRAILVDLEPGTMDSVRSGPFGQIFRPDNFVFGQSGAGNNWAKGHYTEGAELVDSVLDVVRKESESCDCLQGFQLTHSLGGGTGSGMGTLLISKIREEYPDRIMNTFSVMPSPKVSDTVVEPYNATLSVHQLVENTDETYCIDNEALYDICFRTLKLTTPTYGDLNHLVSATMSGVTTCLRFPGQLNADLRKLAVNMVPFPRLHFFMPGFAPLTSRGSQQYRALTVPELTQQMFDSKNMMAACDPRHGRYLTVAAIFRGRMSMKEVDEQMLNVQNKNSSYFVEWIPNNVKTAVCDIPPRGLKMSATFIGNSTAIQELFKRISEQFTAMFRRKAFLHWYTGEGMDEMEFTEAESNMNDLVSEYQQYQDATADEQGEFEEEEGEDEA
Sequence of bovine brain tubulin (P81947 whole entry): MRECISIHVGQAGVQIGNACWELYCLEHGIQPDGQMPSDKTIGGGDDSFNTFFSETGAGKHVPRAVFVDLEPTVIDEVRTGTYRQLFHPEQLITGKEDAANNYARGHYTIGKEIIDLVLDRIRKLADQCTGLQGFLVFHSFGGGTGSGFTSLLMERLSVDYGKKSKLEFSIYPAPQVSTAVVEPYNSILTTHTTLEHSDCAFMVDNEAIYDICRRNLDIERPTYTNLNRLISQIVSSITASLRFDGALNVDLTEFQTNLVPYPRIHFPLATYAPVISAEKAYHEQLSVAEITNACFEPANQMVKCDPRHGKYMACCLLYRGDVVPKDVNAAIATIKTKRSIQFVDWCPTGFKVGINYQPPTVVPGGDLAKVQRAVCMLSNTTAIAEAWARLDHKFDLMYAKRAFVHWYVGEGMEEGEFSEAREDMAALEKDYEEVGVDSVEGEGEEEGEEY

O=c1cc(-c2ccccc2)[nH]c2ccc3c(ccn3CC3CC3)c12 [Compound 10]
IC50 (bovine brain tubulin): 900 nM
inhibition of colchicine binding (tubulin): 83%
induction of autophagy (A549 cell line): induce autophagy

O=C(c1ccccc1)N1CCc2c1ccc1[nH]c(-c3ccccc3)cc(=O)c21 [Compound 7a, 3-benzoyl-1,2-dihydro-7-phenyl-6H-pyrrolo[3,2-f]quinolin-9-one]
GI50 [1]: 250 to 2650 nM

O=C(c1ccccc1)n1ccc2c3c(=O)cc(-c4ccccc4)[nH]c3ccc21 [Compound 4a, 3-Benzoyl-7-phenyl-6H-pyrrolo[3,2-f]quinolin-9-one]
effect on cell cycle progression (Jurkat cells [2]): significant G2/M arrest in a concentration-dependent manner
effect on cell cycle progression (HeLa cells [3]): significant G2/M arrest in a concentration-dependent manner
induction of apoptosis (annexin-V/PI) (HeLa cells [4]): significant time- and concentration-dependent increase of apoptotic cells
ROS production (H2-DCFDA) (HeLa cells [5]): induced the production of large amounts of ROS
GI50 [1]: 0.1 to 10 nM
ROS production (H2-DCFDA) (Jurkat cells [6]): induced the production of large amounts of ROS
induction of apoptosis (annexin-V/PI) (Jurkat cells [7]): significant time- and concentration-dependent increase of apoptotic cells
influence of NADPH on compound disappearance ([8]; HLMs 1 mg/mL, with or without 1 mM NADPH): not influenced by the presence of NADPH
compound remaining ([8]; human liver microsomes 1 mg/mL, 60 min, 37 °C): more than 60%
cells with low mitochondrial transmembrane potential (JC-1) (HeLa cells [9]): marked increase in the percentage of cells with low Δϕmt
cells with low mitochondrial transmembrane potential (JC-1) (Jurkat cells [10]): marked increase in the percentage of cells with low Δϕmt

CS(=O)(=O)N1CCc2cc3[nH]c(-c4ccccc4)cc(=O)c3cc21 [Compound 8b, 1N-methanesulfonyl-2,3-dihydro-6-phenyl-5H-pyrrolo [2,3-g]quinolin-8-one]
GI50 [1]: > 10000 nM

CS(=O)(=O)n1ccc2c3c(=O)cc(-c4ccccc4)[nH]c3ccc21 [Compound 4b, 3-Methanesulfonyl-7-phenyl-6H-pyrrolo[3,2-f]quinolin-9-one]
induction of apoptosis (annexin-V/PI) (HeLa cells [4]): significant time- and concentration-dependent increase of apoptotic cells
ROS production (H2-DCFDA) (HeLa cells [5]): induced the production of large amounts of ROS
ROS production (H2-DCFDA) (Jurkat cells [6]): induced the production of large amounts of ROS
induction of apoptosis (annexin-V/PI) (Jurkat cells [7]): significant time- and concentration-dependent increase of apoptotic cells
cells with low mitochondrial transmembrane potential (JC-1) (HeLa cells [9]): marked increase in the percentage of cells with low Δϕmt
cells with low mitochondrial transmembrane potential (JC-1) (Jurkat cells [10]): marked increase in the percentage of cells with low Δϕmt
